According to ChEMBL document CHEMBL1833841, “Synthesis and biological evaluation of a novel class of isatin analogs as dual inhibitors of tubulin polymerization and Akt pathway” (Bioorg Med Chem, 2011):
Activity calls are given as the source filed them. The calls are words filed in the database; no cut-off is given here.

How the values were obtained:
HT-29 [1] = test: Cytotoxicity against human HT-29 cells after 48 hrs by MTS assay; type: functional, cell-based; conditions: HT-29, 48 h
How it was run: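 HT29 cells maintained in RPMI with 10% FBS. 5×10^3 cells/well were left to adhere 24 h, then exposed 48 h to compound (DMSO stock diluted in DMEM, 0.5–50 µM). MTS absorbance at 490 nm normalized to control. IC50 from sigmoidal variable-slope fit. Triplicates, at least two independent experiments.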

MCF7 = test: Cytotoxicity against human MCF7 cells after 48 hrs by MTS assay; type: functional, cell-based; conditions: MCF7, 48 h
How it was run: (§1)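 A549, MCF-7 and UACC903 cells grown in DMEM with 10% FBS at 37°C, 5% CO2. 5×10^3 cells/well were left to adhere 24 h, then treated 48 h with compound (DMSO stock diluted in DMEM, 0.5–50 µM). MTS read at 490 nm and normalized to control. Dose-response fitted as sigmoidal, variable slope. Triplicates from at least two independent experiments.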

A549 = test: Cytotoxicity against human A549 cells after 48 hrs by MTS assay; type: functional, cell-based; conditions: A549, 48 h; how it was run: as §1
UACC-903 = test: Cytotoxicity against human UACC903 cells after 48 hrs by MTS assay; type: functional, cell-based; conditions: UACC-903, 48 h; how it was run: as §1
HT-29 [2] = test: Induction of apoptosis in human HT-29 cells assessed as viable cells at 1.25 uM after 24 hrs by PE annexin V and 7-Aminoactinomycin D staining-based flow cytometry (reference value: 93.2%); type: functional; conditions: HT-29, 24 h, read-out: Activity
How it was run: (§2)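 HT29 cells were treated with 1.25–5.0 µM compound or DMSO for 24 h at 37°C, harvested by low-speed centrifugation and washed twice in cold PBS. They were resuspended in binding buffer at 1×10^6 cells/ml, stained with PE annexin V and 7-AAD for 15 min at RT in the dark, and quantified by flow cytometry.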

[3] = molecular target: RAC-alpha serine/threonine-protein kinase (Homo sapiens) (UniProt P31749); test: Inhibition of AKT phosphorylation in human HT-29 cells assessed as p-AKT level at 1 uM after 24 hrs by Western blotting; type: cell-based
How it was run: (§3)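 HT29 cells treated 24 h with 1 or 2 µM compound or no drug. Lysed in HEPES/NaCl/EDTA/NP40 buffer with phosphatase and protease inhibitors. Protein equalized by Bradford, run on 10% gels, semi-dry transfer to nitrocellulose, blocked in 5% milk. Pan-Akt or phospho-Akt rabbit polyclonal primaries overnight at 4°C, HRP secondaries, chemiluminescence. β-actin loading control.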

HT-29 [4] = test: Induction of apoptosis in human HT-29 cells assessed as early apoptotic cells at 1.25 uM after 24 hrs by PE annexin V and 7-Aminoactinomycin D staining-based flow cytometry (reference value: 1.37%); type: functional; how it was run: as §2
HT-29 [5] = test: Induction of apoptosis in human HT-29 cells assessed as early apoptotic cells at 5 uM after 24 hrs by PE annexin V and 7-Aminoactinomycin D staining-based flow cytometry (reference value: 1.37%); type: functional; how it was run: as §2
HT-29 [6] = test: Induction of apoptosis in human HT-29 cells after 24 hrs by PE annexin V and 7-Aminoactinomycin D staining-based flow cytometry; type: functional, cell-based; how it was run: as §2
Bos taurus = species on record: Bos taurus; test: Inhibition of bovine brain tubulin polymerization at 10 uM after 1 hrs by fluorescence assay
How it was run: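 Compound at 10 µM final, DMSO as control. Fluorescence (ex 360, em 440 nm) read every 10 s for 1 h at 37°C, duplicate wells.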

HT-29 [7] = test: Induction of apoptosis in human HT-29 cells assessed as viable cells at 2.5 uM after 24 hrs by PE annexin V and 7-Aminoactinomycin D staining-based flow cytometry (reference value: 93.2%); type: functional; conditions: HT-29, 24 h, read-out: Activity; how it was run: as §2
HT-29 [8] = test: Inhibition of AKT expression in human HT-29 cells assessed as total AKT level at 1 uM after 24 hrs by Western blotting; type: functional, cell-based; how it was run: as §3
HT-29 [9] = test: Induction of apoptosis in human HT-29 cells assessed as dead cells at 1.25 uM after 24 hrs by PE annexin V and 7-Aminoactinomycin D staining-based flow cytometry (reference value: 1.33%); type: functional
How it was run: (§4)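 HT29 cells (RPMI, 10% FBS) treated with 1.25, 2.5 or 5 μM, or DMSO control, for 24 h at 37 °C. Cells then harvested, washed twice in cold PBS and resuspended at 1×10^6 cells/ml in binding buffer. Stained with PE annexin V and 7-AAD for 15 min at RT in the dark, then analysed by flow cytometry. 7-AAD-positive cells counted as dead.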

HT-29 [10] = test: Induction of apoptosis in human HT-29 cells assessed as dead cells at 5 uM after 24 hrs by PE annexin V and 7-Aminoactinomycin D staining-based flow cytometry (reference value: 1.33%); type: functional; how it was run: as §4
HT-29 [11] = test: Induction of apoptosis in human HT-29 cells assessed as late apoptosis or necrotic cells at 5 uM after 24 hrs by PE annexin V and 7-Aminoactinomycin D staining-based flow cytometry (reference value: 4.1%); type: functional; how it was run: as §2
HT-29 [12] = test: Induction of apoptosis in human HT-29 cells assessed as early apoptotic cells at 2.5 uM after 24 hrs by PE annexin V and 7-Aminoactinomycin D staining-based flow cytometry (reference value: 1.37%); type: functional; how it was run: as §2
HT-29 [13] = test: Induction of apoptosis in human HT-29 cells at 1.25 uM after 24 hrs by PE annexin V and 7-Aminoactinomycin D staining-based flow cytometry; type: functional; how it was run: as §4
HT-29 [14] = test: Induction of apoptosis in human HT-29 cells assessed as late apoptosis or necrotic cells at 2.5 uM after 24 hrs by PE annexin V and 7-Aminoactinomycin D staining-based flow cytometry (reference value: 4.1%); type: functional; how it was run: as §2
HT-29 [15] = test: Induction of apoptosis in human HT-29 cells assessed as increase in caspase 3/7 activation after 24 hrs by fluorescence spectrophotometry; type: functional, cell-based
How it was run: (§5)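 HT29 cells seeded at 1×10^4/well and grown 24 h, then treated 24 h with 1.25–5 µM compound or DMSO. Equal volume of Apo-ONE caspase-3/7 reagent added, shaken 30 s, incubated 2 h at RT. Cleaved-substrate fluorescence read at ex 498/em 521 nm, expressed relative to DMSO cells. Means ± SD, triplicate, one representative experiment.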

HT-29 [16] = test: Induction of apoptosis in human HT-29 cells assessed as dead cells at 2.5 uM after 24 hrs by PE annexin V and 7-Aminoactinomycin D staining-based flow cytometry (reference value: 1.33%); type: functional; how it was run: as §4
HT-29 [17] = test: Induction of apoptosis in human HT-29 cells at 2.5 uM after 24 hrs by PE annexin V and 7-Aminoactinomycin D staining-based flow cytometry; type: functional; how it was run: as §4
HT-29 [18] = test: Induction of apoptosis in human HT-29 cells assessed as viable cells at 5 uM after 24 hrs by PE annexin V and 7-Aminoactinomycin D staining-based flow cytometry (reference value: 93.2%); type: functional; conditions: HT-29, 24 h, read-out: Activity; how it was run: as §2
HT-29 [19] = test: Induction of apoptosis in human HT-29 cells assessed as late apoptosis or necrotic cells at 1.25 uM after 24 hrs by PE annexin V and 7-Aminoactinomycin D staining-based flow cytometry (reference value: 4.1%); type: functional; how it was run: as §2
HT-29 [20] = test: Induction of apoptosis in human HT-29 cells at 5 uM after 24 hrs by PE annexin V and 7-Aminoactinomycin D staining-based flow cytometry (reference value: 6.8%); type: functional; how it was run: as §4
HT-29 [21] = test: Induction of apoptosis in human HT-29 cells assessed as increase in caspase 3/7 activation after 24 hrs by fluorescence spectrophotometry relative to control; type: functional; design: concentration or dose not given beside the values; how it was run: as §5
HT-29 [22] = test: Inhibition of AKT expression in human HT-29 cells assessed as total AKT level at 2 uM after 24 hrs by Western blotting; type: functional, cell-based; how it was run: as §3
MEF = test: Cytotoxicity against mouse MEF cells after 48 hrs by MTS assay; type: cell-based
How it was run: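 Mouse embryonic fibroblasts exposed to compound for 48 h; viability then read by MTS colorimetric assay. IC50 derived from the viability data.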

HT-29 [23] = test: Induction of apoptosis in human HT-29 cells assessed as DNA fragmentation at 5 uM after 48 hrs by TUNEL assay; type: functional, cell-based
How it was run: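 1×10^5 HT29 cells/well grown 24 h in 10% serum medium, then exposed to 5 µM compound. Fragmented DNA stained with ApopTag Red in situ kit, Hoechst nuclear counterstain. Red TUNEL-positive versus blue total nuclei scored by fluorescence microscopy.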

Sequence of RAC-alpha serine/threonine-protein kinase (Homo sapiens) (P31749 whole entry): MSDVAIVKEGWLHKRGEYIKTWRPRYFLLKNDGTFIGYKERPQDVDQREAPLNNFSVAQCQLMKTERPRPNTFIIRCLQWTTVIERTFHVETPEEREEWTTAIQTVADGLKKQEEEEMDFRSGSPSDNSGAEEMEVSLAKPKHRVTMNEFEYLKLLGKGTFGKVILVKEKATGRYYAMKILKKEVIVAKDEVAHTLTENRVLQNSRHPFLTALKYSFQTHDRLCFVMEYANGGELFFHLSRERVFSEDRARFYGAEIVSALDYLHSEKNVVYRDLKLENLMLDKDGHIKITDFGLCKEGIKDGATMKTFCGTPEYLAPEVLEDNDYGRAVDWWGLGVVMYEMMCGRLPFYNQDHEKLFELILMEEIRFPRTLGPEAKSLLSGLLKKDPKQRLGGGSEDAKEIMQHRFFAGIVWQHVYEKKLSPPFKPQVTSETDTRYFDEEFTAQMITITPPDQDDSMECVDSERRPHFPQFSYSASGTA

| SMILES | IC50 (HT-29 [1]) [µM] | IC50 (MCF7) [µM] | IC50 (A549) [µM] | IC50 (UACC-903) [µM] | viability at 1.25 µM (HT-29 [2]) [%] | Activity (HT-29 [4]) [%] | Activity (HT-29 [5]) [%] | Activity (HT-29 [6]) | inhibition (Bos taurus) | viability at 2.5 µM (HT-29 [7]) [%] | Activity (HT-29 [9]) [%] | Activity (HT-29 [10]) [%] | Activity (HT-29 [11]) [%] | Activity (HT-29 [12]) [%] | Activity (HT-29 [13]) [%] | Activity (HT-29 [14]) [%] | Activity (HT-29 [15]) | Activity (HT-29 [16]) [%] | Activity (HT-29 [17]) [%] | viability at 5 µM (HT-29 [18]) [%] | further results |
| --- | --- | --- | --- | --- | --- | --- | --- | --- | --- | --- | --- | --- | --- | --- | --- | --- | --- | --- | --- | --- | --- |
| N#C[Se]Cc1ccc(CN2C(=O)C(=O)c3cc(Br)cc(Br)c32)cc1 | 2.59 | 1.45 | 2.41 | 12.1 | – | – | – | – | – | – | – | – | – | – | – | – | – | – | – | – | – |
| O=C1C(=O)N(CCCCCl)c2c(Br)cc(Br)cc21 | 2.51 | 14.9 | 3.81 | 3.74 | – | – | – | – | – | – | – | – | – | – | – | – | – | – | – | – | – |
| O=C1C(=O)N(Cc2ccc(CN=C=S)cc2)c2c(Br)cc(Br)cc21 | 1.09 | 12 | 3.82 | 3.11 | 83.6 | 3.5 | 2.93 | Dose-dependent effect | 77% | 63.4 | 4.29 | 10.8 | 47.5 | 6.78 | 16.38 | 23.3 | Dose-dependent effect | 6.56 | 36.64 | 38.8 | inhibition [3]: inactive; inhibition (HT-29 [8]): Active; Activity (HT-29 [19]): 8.59%; Activity (HT-29 [20]): 61.23%; fold change (FC) (HT-29 [21]): 16; inhibition (HT-29 [22]): Active |
| CC(=O)O[C@H]1C(=O)[C@@]2(C)[C@H]([C@H](OC(=O)c3ccccc3)[C@]3(O)C[C@H](OC(=O)[C@H](O)[C@@H](NC(=O)c4ccccc4)c4ccccc4)C(C)=C1C3(C)C)[C@]1(OC(C)=O)CO[C@@H]1C[C@@H]2O | – | – | – | – | – | – | – | – | inactive | – | – | – | – | – | – | – | – | – | – | – | – |
| N#C[Se]CCCN1C(=O)C(=O)c2cc(Br)cc(Br)c21 | 3.18 | 1.65 | 3.46 | 21.6 | 92.1 | 1.94 | 48.6 | Dose-dependent effect | 63% | 89.6 | 1.53 | 1.89 | 5.79 | 2.25 | 7.92 | 6.27 | Dose-dependent effect | 1.92 | 10.44 | 43.8 | Activity (HT-29 [19]): 4.45%; Activity (HT-29 [20]): 56.28%; fold change (FC) (HT-29 [21]): 16 |
| N#CSCc1ccc(CN2C(=O)C(=O)c3cc(Br)cc(Br)c32)cc1 | 1.14 | 24.7 | 2.53 | 2.23 | 88.5 | 4.42 | 2.68 | Dose-dependent effect | 71% | 60.6 | 2.59 | 11.4 | 52.9 | 10.6 | 11.47 | 21.1 | Dose-dependent effect | 7.76 | 39.46 | 33.1 | inhibition [3]: inactive; IC50 (MEF): > 20 µM; Activity (HT-29 [23]): Active; inhibition (HT-29 [8]): Active; Activity (HT-29 [19]): 4.46%; Activity (HT-29 [20]): 66.98%; fold change (FC) (HT-29 [21]): 16; inhibition (HT-29 [22]): Active |
